Experimental data taken from ChEMBL document CHEMBL1151222, “A new lariciresinol-type butyrolactone lignan derived from hydroxymatairesinol and its identification in spruce wood” (J Nat Prod, 2004).

What was measured:
Parameters in all cases: dose 50 mg/kg, route oral
Details in all cases: in vivo
Rattus norvegicus [1] = assay: Metabolic stability in Sprague-Dawley rat assessed as urinary excretion of allo-hydroxymatairesinol at 50 mg/kg, po after 48 hrs; format: ADME, organism-based, Urine
Summary of the method: (§1)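 Five female Sprague-Dawley rats on RM1 diet received a single oral gavage of the lignan preparation in vehicle at 50 mg/kg. Individual 48 h urine was hydrolysed enzymatically, solid-phase extracted at pH 4.0 and measured by negative-ion HPLC-MS/MS MRM against calibration curves in spiked blank rat urine. Background was subtracted. Excretion is excreted molar amount per administered molar amount of that same component, reported as mean ± SD.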

Rattus norvegicus [2] = assay: Metabolic stability in Sprague-Dawley rat assessed as conversion to allo-hydroxymatairesinol level at 50 mg/kg, po after 48 hrs; format: ADME, organism-based
Summary of the method: (§2)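 Five female Sprague-Dawley rats were kept on RM1 diet before and during the study. A knotwood-derived lignan preparation was given once by oral gavage in vehicle at 50 mg/kg, and individual urine was collected over 48 h. Urine was enzymatically hydrolysed, solid-phase extracted at pH 4.0 and analysed by negative-mode HPLC-ESI-MS/MS MRM. Pre-dose background was subtracted. Conversion is excreted molar amount per total administered molar amount, reported as mean ± SD.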

Rattus norvegicus [3] = assay: Metabolic stability in Sprague-Dawley rat assessed as urinary excretion of hydroxymatairesinol at 50 mg/kg, po after 48 hrs; format: ADME, organism-based, Urine; summary of the method: as §1
Rattus norvegicus [4] = assay: Metabolic stability in Sprague-Dawley rat assessed as conversion to hydroxymatairesinol level at 50 mg/kg, po after 48 hrs; format: ADME, organism-based; summary of the method: as §2
Rattus norvegicus [5] = assay: Metabolic stability in Sprague-Dawley rat assessed as conversion to isohydroxymatairesinol level at 50 mg/kg, po after 48 hrs; format: ADME, organism-based; summary of the method: as §2
Rattus norvegicus [6] = assay: Metabolic stability in Sprague-Dawley rat assessed as urinary excretion of isohydroxymatairesinol at 50 mg/kg, po after 48 hrs; format: ADME, organism-based, Urine; summary of the method: as §1

## COc1cc(C[C@H]2C(=O)OC[C@@H]2[C@@H](O)c2ccc(O)c(OC)c2)ccc1O
Rattus norvegicus [1]
  Activity: 14.3%
Rattus norvegicus [2]
  Activity: 1400 nmol

## COc1cc(C[C@H]2C(=O)OC[C@@H]2[C@H](O)c2ccc(O)c(OC)c2)ccc1O [HYDROXYMATAIRESINOL]
Rattus norvegicus [3]
  Activity: 6%
Rattus norvegicus [4]
  Activity: 1100 nmol

## COc1cc(C[C@H]2C(=O)O[C@H](c3ccc(O)c(OC)c3)[C@H]2CO)ccc1O [ISOHYDROXYMATAIRESINOL]
Rattus norvegicus [5]
  Activity: 39 nmol
Rattus norvegicus [6]
  Activity: 5.9%
